{"data": "Assay results from different studies", "HTR2C": "5-hydroxytryptamine receptor 2C (HTR2C, Homo sapiens, UniProt P28335)", "HTR2B": "5-hydroxytryptamine receptor 2B (HTR2B, Homo sapiens, UniProt P41595)", "mraY": "mraY (Staphylococcus aureus, UniProt Q2FZ93)", "note": "Lines come from different studies, so protocols differ."}
{"Structure (SMILES)": "COc1cc2c3c(c1OC)-c1c(OC)ccc(N4CCOCC4)c1CC3N(C)CC2 (stereo not drawn)", "target": "HTR2C", "test": "ligand displacement, radioligand", "setting": "10 µM", "inhibition [%]": 50}
{"Structure (SMILES)": "NC/C(=C\\F)COc1cccc(Cn2c(=S)[nH]c(=O)c3[nH]cnc32)c1", "target": "HTR2B", "test": "ligand displacement, radioligand", "setting": "10 µM", "inhibition [%]": "< 50"}
{"Structure (SMILES)": "CCCCCCC#Cc1cncc(-c2nnc(SCCCn3ccc(=O)[nH]c3=O)n2C)c1", "target": "mraY", "test": "enzyme activity, inhibitor", "setting": "100 µM", "inhibition [%]": 7}
{"Structure (SMILES)": "C#Cc1cc(-c2cc(Nc3nc(N[C@@H](C)c4ccc(F)cn4)ncc3Cl)n[nH]2)ccc1C=O", "target": "Serine/threonine-protein kinase SIK1 (SIK1, Homo sapiens, UniProt P57059)", "test": "enzyme activity, inhibitor", "setting": "0.2 µM", "inhibition [%]": 82.4}
{"Structure (SMILES)": "CCCCCCC#Cc1cncc(-c2nnc(SCc3cc(=O)[nH]c4ccccc34)n2C)c1", "target": "mraY", "test": "cell-free assay, inhibitor", "setting": "250 µM", "inhibition [%]": 30}
{"Structure (SMILES)": "CC[N+]1(C)CCc2cc(OC)c(OC)c3c2C1Cc1cccc(OC)c1-3 (stereo not drawn)", "target": "HTR2C", "test": "ligand displacement, radioligand", "setting": "10 µM", "inhibition [%]": -19}
{"Structure (SMILES)": "CCCCCCC#Cc1cncc(-c2nnc(SC[C@H]3O[C@@H](n4ccc(=O)[nH]c4=O)[C@H](O)[C@@H]3O)n2CCCN)c1", "target": "mraY", "test": "cell-free assay, inhibitor", "setting": "250 µM", "inhibition [%]": 44}
{"Structure (SMILES)": "COc1cc2c3c(c1OC)-c1c(OC)ccc(NC(C)=O)c1CC3N(C)CC2 (stereo not drawn)", "target": "HTR2C", "test": "ligand displacement, radioligand", "setting": "10 µM", "inhibition [%]": 3}
{"Structure (SMILES)": "CCN1/C(=C/C(C)=O)Sc2ccc(F)cc21", "target": "Substance-P receptor (TACR1, Homo sapiens, UniProt P25103)", "test": "ligand displacement, radioligand", "setting": "10 µM", "inhibition [%]": 20.8}
{"Structure (SMILES)": "CCCCCCC#Cc1cncc(-c2nnc(SCc3cc([N+](=O)[O-])cc([N+](=O)[O-])c3)n2CCCN)c1", "target": "mraY", "test": "cell-free assay, inhibitor", "setting": "250 µM", "inhibition [%]": 100}
{"Structure (SMILES)": "Cc1cc(F)cc2c(CCC(=O)N[C@@H]3C(=O)NC[C@H]3O)c(-c3ccc(F)cc3)[nH]c12", "target": "HTR2B", "test": "cell-free assay", "setting": "10 µM", "inhibition [%]": 10}
{"Structure (SMILES)": "COc1cc2c3c(c1OC)-c1c(OC)ccc(-c4ccc(C#N)cc4)c1CC3N(C)CC2 (stereo not drawn)", "target": "HTR2B", "test": "ligand displacement, radioligand", "setting": "10 µM", "inhibition [%]": 65}
